Columns and labels:
[1] = Antiproliferative activity against human Molt4/C8 cells after 72 hrs by coulter counting analysis; format: functional, cell-based; settings: MOLT-4, 72 h
In short: (§1)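 Cells exposed to a range of concentrations in RPMI 1640 at 37°C for 72 h. Surviving cells counted by Coulter counter. IC50 taken from concentration-response curves, mean ± SD of at least three independent experiments.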

CCRF-CEM [2] = assay: Antiproliferative activity against human CEM cells after 72 hrs by coulter counting analysis; format: functional, cell-based; in short: as §1
HeLa = assay: Antiproliferative activity against human HeLa cells after 72 hrs by coulter counting analysis; format: functional, cell-based; in short: as §1
L1210 = assay: Antiproliferative activity against mouse L1210 cells after 72 hrs by coulter counting analysis; format: functional, cell-based; settings: L1210, 72 h
[3] = Cytotoxicity against human NCI60 cells assessed as inhibition of tumor growth after 24 hrs; format: functional, cell-based; settings: NCI60, 24 h
[4] = Cytotoxicity against human HCT15 cells assessed as inhibition of tumor growth after 24 hrs; format: functional, cell-based; settings: HCT-15, 24 h
[5] = Antileukemic activity against human RPMI8226 cells assessed as inhibition of tumor growth after 24 hrs; format: functional, cell-based; settings: rpmi-8226
SR = assay: Antileukemic activity against human SR cells assessed as inhibition of tumor growth after 24 hrs; format: functional, cell-based
COLO 205 = assay: Cytotoxicity against human COLO205 cells assessed as inhibition of tumor growth after 24 hrs; format: functional, cell-based; settings: COLO 205, 24 h
HCC 2998 = assay: Cytotoxicity against human HCC2998 cells assessed as inhibition of tumor growth after 24 hrs; format: functional, cell-based; settings: HCC 2998, 24 h
KM12 = assay: Cytotoxicity against human KM12 cells assessed as inhibition of tumor growth after 24 hrs; format: functional, cell-based; settings: KM12, 24 h
SW-620 = assay: Cytotoxicity against human SW620 cells assessed as inhibition of tumor growth after 24 hrs; format: functional, cell-based; settings: SW-620, 24 h
HL-60(TB) = assay: Antileukemic activity against human HL-60(TB) cells assessed as inhibition of tumor growth after 24 hrs; format: functional, cell-based; settings: HL-60, 24 h
K562 = assay: Antileukemic activity against human K562 cells assessed as inhibition of tumor growth after 24 hrs; format: functional, cell-based; settings: K562, 24 h
[6] = Cytotoxicity against human SupT1 cells assessed as dead cells at 1 uM after 24 hrs; format: functional, SUP-T1
In short: (§2)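 Dienones added as DMSO solutions to cells in RPMI medium and incubated 24 h at 37°C. Cytotoxicity was scored as cell-membrane disruption by propidium iodide staining and expressed as percentage of dead cells, averaged over three independent experiments.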

[7] = Cytotoxicity against human HuT-102 cells assessed as dead cells at 1 uM after 24 hrs; format: functional; in short: as §2
[8] = Cytotoxicity against human MOLT3 cells assessed as dead cells at 1 uM after 24 hrs; format: functional, MOLT-3; in short: as §2
EL4 = assay: Cytotoxicity against mouse EL4 cells assessed as dead cells at 1 uM after 24 hrs; format: functional; in short: as §2
[9] = Cytotoxicity against human NALM6 cells assessed as dead cells at 1 uM after 24 hrs; format: functional, NALM-6; in short: as §2
Raji = assay: Cytotoxicity against human Raji cells assessed as dead cells at 1 uM after 24 hrs; format: functional; in short: as §2
Ramos = assay: Cytotoxicity against human Ramos cells assessed as dead cells at 1 uM after 24 hrs; format: functional; in short: as §2
BJAB = assay: Cytotoxicity against human BJAB cells assessed as dead cells at 1 uM after 24 hrs; format: functional; in short: as §2
YT = assay: Cytotoxicity against human YT cells assessed as dead cells at 1 uM after 24 hrs; format: functional; in short: as §2
MCF7 = assay: Cytotoxicity against human MCF7 cells assessed as dead cells at 1 uM after 24 hrs; format: functional; in short: as §2
[10] = Cytotoxicity against human MDA231 cells assessed as dead cells at 1 uM after 24 hrs; format: functional, MDA-MB-231; in short: as §2
HCC70 = assay: Cytotoxicity against human HCC70 cells assessed as dead cells at 1 uM after 24 hrs; format: functional; in short: as §2
[11] = Cytotoxicity against human MCF10A cells assessed as dead cells at 1 uM after 24 hrs; format: cell-based; settings: mcf-10a
In short: (§3)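 Compounds added from DMSO solutions to cells in medium (RPMI; DMEM for Hs-27 fibroblasts) and incubated 24 h at 37°C. Membrane disruption scored by propidium iodide uptake. Result is percentage of dead cells, average of three independent experiments.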

DU-145 = assay: Cytotoxicity against human DU145 cells assessed as dead cells at 1 uM after 24 hrs; format: functional; in short: as §2
[12] = Cytotoxicity against human 22Rvl cells assessed as dead cells at 1 uM after 24 hrs; format: functional; in short: as §2
LAPC4 = assay: Cytotoxicity against human LAPC4 cells assessed as dead cells at 1 uM after 24 hrs; format: functional; in short: as §2
HS27 = assay: Cytotoxicity against human HS27 cells assessed as dead cells at 1 uM after 24 hrs; format: cell-based; settings: hs27, 24 h; in short: as §3
Jurkat = assay: Cytotoxicity against human Jurkat cells assessed as dead cells at 1 uM after 24 hrs; format: functional; in short: as §2
CCRF-CEM [13] = assay: Cytotoxicity against human CEM cells assessed as dead cells at 1 uM after 24 hrs; format: functional; in short: as §2

Compound | IC50 [1] [nM] | IC50 (CCRF-CEM [2]) [nM] | IC50 (HeLa) [nM] | IC50 (L1210) [µM] | IC50 [3] [nM] | IC50 [4] [nM] | IC50 [5] [nM] | IC50 (SR) [nM] | IC50 (COLO 205) [nM] | IC50 (HCC 2998) [nM] | IC50 (KM12) [nM] | IC50 (SW-620) [nM] | IC50 (HL-60(TB)) [nM] | IC50 (K562) [nM] | further results
O=C1/C(=C\c2ccc(Cl)c(Cl)c2)CN(C(=O)CC(=O)N2C/C(=C\c3ccc(Cl)c(Cl)c3)C(=O)/C(=C/c3ccc(Cl)c(Cl)c3)C2)C/C1=C\c1ccc(Cl)c(Cl)c1 | 23500 | 49900 | 39800 | 30.4 |  |  |  |  |  |  |  |  |  |  | 
O=C1/C(=C/c2ccccc2)CN(C(=O)C(=O)N2C/C(=C\c3ccccc3)C(=O)/C(=C/c3ccccc3)C2)C/C1=C\c1ccccc1 | 462 | 750 | 1000 | 4.46 | 310 | 300 | 30 | 20 |  |  |  |  |  |  | 
O=C1/C(=C\c2ccc(O)cc2)CN(C(=O)CC(=O)N2C/C(=C\c3ccc(O)cc3)C(=O)/C(=C/c3ccc(O)cc3)C2)C/C1=C\c1ccc(O)cc1 |  |  |  |  | 1660 | 1170 | 350 | 460 | 1660 | 1740 | 690 | 760 | 1740 | 530 | 
O=C1/C(=C\c2ccccc2)CN(C(=O)CC(=O)N2C/C(=C\c3ccccc3)C(=O)/C(=C/c3ccccc3)C2)C/C1=C\c1ccccc1 | 73 | 201 | 910 | 1.23 | 240 | 170 | 130 | 30 | 160 | 170 | 130 | 50 | 290 | 50 | 
Cc1ccc(/C=C2\CN(C(=O)C(=O)N3C/C(=C\c4ccc(C)cc4)C(=O)/C(=C/c4ccc(C)cc4)C3)C/C(=C\c3ccc(C)cc3)C2=O)cc1 | 1660 | 7720 | 3790 | 9.09 |  |  |  |  |  |  |  |  |  |  | Activity [6]: 18.8%; Activity [7]: 13.9%; Activity [8]: 0.8%; Activity (EL4): 43.5%; Activity [9]: 59.5%; Activity (Raji): 41.5%; Activity (Ramos): 84.4%; Activity (BJAB): 41.5%; Activity (YT): 20.1%; Activity (MCF7): 0%; Activity [10]: 9.3%; Activity (HCC70): 11.9%; Activity [11]: 9.3%; Activity (DU-145): 26%; Activity [12]: 16.2%; Activity (LAPC4): 2.4%; Activity (HS27): 12%; Activity (Jurkat): 80.7%; Activity (CCRF-CEM [13]): 68.4%
O=c1[nH]cc(F)c(=O)[nH]1 [FLUOROURACIL] |  |  |  |  | 29500 |  | 3550 |  |  |  |  |  |  |  | 
O=C1/C(=C/c2ccc(F)cc2)CN(C(=O)C(=O)N2C/C(=C\c3ccc(F)cc3)C(=O)/C(=C/c3ccc(F)cc3)C2)C/C1=C\c1ccc(F)cc1 | 83 | 221 | 388 | 0.422 | 580 | 160 | 120 | 160 | 630 | 620 | 300 | 320 | 1120 | 280 | Activity [6]: 35.6%; Activity [7]: 64.4%; Activity [8]: 3.1%; Activity (EL4): 34.7%; Activity [9]: 61.6%; Activity (Raji): 33.5%; Activity (Ramos): 53.3%; Activity (BJAB): 61.8%; Activity (YT): 17.1%; Activity (MCF7): 16.2%; Activity [10]: 5.5%; Activity (HCC70): 6.6%; Activity [11]: 7.7%; Activity (DU-145): 15.2%; Activity [12]: 30.1%; Activity (LAPC4): 11.3%; Activity (HS27): 0.6%; Activity (Jurkat): 87.8%; Activity (CCRF-CEM [13]): 85.3%
